Square brackets hold non-standard residues; d marks the D form. Peptide text beside a SMILES is read from it. * marks the point of attachment. X1 = O=C(O)c1cc(C(=O)*)ccc1-c1c2ccc(=O)cc-2oc2cc(O)ccc12; Gly(N-(CH2)6NH2) = NCCCCCCNCC(=O)O; Ahx = NCCCCCC(=O)O
What was measured:
Format in all cases: cell-based
HeLa = assay: Cytotoxicity against human HeLa cells after 24 hrs by MTT assay
Procedure, shortened: (§1)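 Cells kept in 10 µM peptoid in medium. Viability read by MTT 24 h after compound addition, absorbance at 570 nm.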

K562 = assay: Cytotoxicity against human K562 cells after 24 hrs by MTT assay; details: k562, 24 h; procedure, shortened: as §1
L929 = assay: Cytotoxicity against mouse L929 cells after 24 hrs by MTT assay; details: l929, 24 h; procedure, shortened: as §1

Measured: Activity

NCCCCCCN(CC(N)=O)C(=O)CCCCCNC(=O)c1ccc(-c2c3ccc(=O)cc-3oc3cc(O)ccc23)c(C(=O)O)c1
Non-toxic: all assays above

NCCCCCCN(CC(N)=O)C(=O)CN(CCCCCCN)C(=O)CN(CCCCCCN)C(=O)CN(CCCCCCN)C(=O)CN(CCCCCCN)C(=O)CN(CCCCCCN)C(=O)CN(CCCCCCN)C(=O)CCCCCNC(=O)c1ccc(-c2c3ccc(=O)cc-3oc3cc(O)ccc23)c(C(=O)O)c1 ({X1-Ahx}-[Gly(N-(CH2)6NH2)][Gly(N-(CH2)6NH2)][Gly(N-(CH2)6NH2)][Gly(N-(CH2)6NH2)][Gly(N-(CH2)6NH2)][Gly(N-(CH2)6NH2)][Gly(N-(CH2)6NH2)]-NH2)
Non-toxic: all assays above

NCCCCCCN(CC(N)=O)C(=O)CN(CCCCCCN)C(=O)CN(CCCCCCN)C(=O)CCCCCNC(=O)c1ccc(-c2c3ccc(=O)cc-3oc3cc(O)ccc23)c(C(=O)O)c1
Non-toxic: all assays above

NCCCCCCN(CC(N)=O)C(=O)CN(CCCCCCN)C(=O)CN(CCCCCCN)C(=O)CN(CCCCCCN)C(=O)CN(CCCCCCN)C(=O)CCCCCNC(=O)c1ccc(-c2c3ccc(=O)cc-3oc3cc(O)ccc23)c(C(=O)O)c1
Non-toxic: all assays above
